Test [1] can be described thus: Her2 expression decrease, cell viability multiplex – SKBR3 breast tumor cells, AlphaScreen, ATP viability, primary screen (AID 461;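 active means Her2 level under about 52% in both replicate screens, with viability over 70% of control, limit read from the data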;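 on Her2 level: lower value means less Her2 protein in the cells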;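 on viability: percent of carrier control wells set as 100% viability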). Conditions: SKBR3 Her2 protein level, 18-24 h, measured here: SKBR3 viability, ATP luminescence, at 10 µM. Background: In Alpha technology, singlet oxygen from a donor bead excites a nearby acceptor bead.
Test [2] concerns the target Receptor tyrosine-protein kinase erbB-2 (Homo sapiens) (UniProt P04626). The test is described as above. The settings on record: 18-24 h, at 10 µM, stronger effect = lower value.
Test [3] is described as follows: reduced viability of SK-BR-3 breast cancer cells – cell-based, 24 h, human, pilot screen (AID 572;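 active means viability at or below 10% of carrier control in both of two separate runs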;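 further: compound exposure lasted between 18 and 24 h rather than exactly 24 h; 100% = carrier-treated control wells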). The settings on record: SK-BR-3 viability, CellTiter-Glo luminescence, at 10 µM, stronger effect = lower value. (In general: In ATP-based viability assays light output follows the ATP content of the culture.)
Test [4] can be described thus: HUVEC growth inhibition – cell-based, human, primary screen (AID 575;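 active means viability at or below 30% in both replicate assays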;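 further: 100% = median of untreated cell wells with 0.1% DMSO on each plate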). The settings on record: HUVEC proliferation, CellTiter-Glo luminescence, 72 h; at 10 µM; stronger effect = lower value. The method in brief:
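Assay system: primary human umbilical vein endothelial cells / Buffer or medium: endothelial basal medium with 2% FBS plus growth supplements / Compound dosing: one dose, 10 µM final, 0.1% DMSO / Timing: 72 h treatment at 37 °C / Signal: CTG luminescence / Benchmarks: 32 DMSO-only cell-control wells (high), 32 MePR drug-control wells (low) per plate / Plate: collagen-coated 384-well format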

Test [5] is described as follows: H69AR cell proliferation blockers – human, duplicate replicates, primary screen (AID 580;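 active means viability at or under a set limit in both replicates, limit being median viability minus 3 SD, cut at about 48% in these data, passing the limit was not always enough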;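 further: 100% = mean luminescence of untreated wells and 0% = no signal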). Conditions: H69AR lung tumor cells viability, ATP luminescence, 72 h; at 10 µM; stronger effect = lower value.
The nature of test [6]: MRP1 drug-resistance reversers in H69AR cells – cell-based, doxorubicin co-treatment, pilot screen (AID 601;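 active means viability loss from added drug above about 55%, and viability with drug at most 40%, in both replicates, limit read from the data, passing the limit was not always enough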). The settings on record: CellTiter-Glo, 72 h, at 10 µM; for differential viability (reversal): stronger effect = higher value.
Test [7] is described as follows: yeast transport mutant growth inhibition pilot in 384-well plates, post-Golgi transport modulator project (AID 636; in the data active means inhibition above about 31%). Conditions: absorbance 615 nm, about 18 h, stronger effect = higher value.
Test [8] in a line: growth suppression of yeast trafficking mutant, preliminary HTS, modulators of trafficking downstream of Golgi apparatus project, 1536-format plate, OD 615 nm (AID 637). Conditions: yeast transport mutant growth, absorbance 615 nm, 18 h; stronger effect = higher value.
Setting [9] is: H69AR cells + 2 uM doxorubicin, measured here: viability with 2 uM doxorubicin, stronger effect = lower value.
Where [10] appears, read: H69AR cells, compound alone cytotoxicity.

Structures are written as SMILES. Active and inactive are the calls of the source. Unless noted, no stated cut-off is given here; in the data, active means inhibition above about 30%; inactive means the rest.

Chain of Receptor tyrosine-protein kinase erbB-2 (Homo sapiens) (P04626 whole entry, looked up): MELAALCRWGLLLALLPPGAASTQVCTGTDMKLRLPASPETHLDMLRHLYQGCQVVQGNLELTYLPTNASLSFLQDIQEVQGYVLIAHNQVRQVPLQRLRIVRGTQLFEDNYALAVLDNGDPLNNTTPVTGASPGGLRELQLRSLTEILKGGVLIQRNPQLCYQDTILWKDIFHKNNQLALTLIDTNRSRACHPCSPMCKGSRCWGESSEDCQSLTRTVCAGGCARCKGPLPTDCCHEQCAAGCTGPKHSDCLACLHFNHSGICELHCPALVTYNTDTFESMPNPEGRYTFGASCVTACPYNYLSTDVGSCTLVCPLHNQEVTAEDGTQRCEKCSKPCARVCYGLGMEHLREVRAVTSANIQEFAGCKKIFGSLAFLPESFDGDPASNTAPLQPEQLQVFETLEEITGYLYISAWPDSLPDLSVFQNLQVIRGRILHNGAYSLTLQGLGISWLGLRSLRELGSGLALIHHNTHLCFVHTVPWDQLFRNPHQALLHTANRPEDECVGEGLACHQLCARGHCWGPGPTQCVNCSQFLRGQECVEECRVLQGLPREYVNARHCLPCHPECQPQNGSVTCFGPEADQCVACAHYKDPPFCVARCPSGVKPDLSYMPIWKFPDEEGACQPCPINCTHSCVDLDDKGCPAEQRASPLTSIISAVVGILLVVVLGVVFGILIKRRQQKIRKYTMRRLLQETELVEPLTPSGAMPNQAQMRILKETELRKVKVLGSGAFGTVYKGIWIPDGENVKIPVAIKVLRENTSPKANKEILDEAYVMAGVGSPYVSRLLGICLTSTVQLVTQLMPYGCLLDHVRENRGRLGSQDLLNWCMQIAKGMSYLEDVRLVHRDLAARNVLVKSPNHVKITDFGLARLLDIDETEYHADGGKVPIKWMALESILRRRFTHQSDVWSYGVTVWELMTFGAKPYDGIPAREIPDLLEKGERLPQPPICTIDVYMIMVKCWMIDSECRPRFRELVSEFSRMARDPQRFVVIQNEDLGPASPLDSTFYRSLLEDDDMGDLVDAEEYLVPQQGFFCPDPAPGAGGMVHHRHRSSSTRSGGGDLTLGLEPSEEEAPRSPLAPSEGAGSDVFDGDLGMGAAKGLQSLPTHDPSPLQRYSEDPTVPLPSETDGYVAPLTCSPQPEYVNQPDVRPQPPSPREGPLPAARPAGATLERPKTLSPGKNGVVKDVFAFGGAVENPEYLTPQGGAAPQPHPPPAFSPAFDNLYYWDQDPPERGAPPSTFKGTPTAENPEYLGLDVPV

For `O=C(CSc1ncc(-c2ccc(F)cc2)[nH]1)N1CCCCC1`, the viability (usually a read-out of living cells in per cent, often relative to untreated cells) in test [1] is 91%; in test [3], 91% (inactive); in test [4], 92.6% (inactive); in test [5] it was 91.3% (inactive); in test [6] (setting [9]), 89%; in test [6] (setting [10]) it was 91.3%. The Her2 level in test [2] was 124% (inactive). In test [6] (H69AR cells + 2 uM doxorubicin), the differential viability (reversal) was 2.38% (inactive). For the same molecule, the inhibition (as a rule, the relative decrease from the control value, in per cent) in test [7] was -2.95% (inactive); in test [8] it was 0% (inactive).

In the case of `CCc1nc2scc(-c3ccccc3)c2c(=O)n1N`, the viability in test [1] is 136%; in test [3] it was 136% (inactive); in test [4] it was 84% (inactive); in test [5], 88.4% (inactive); in test [6] (setting [9]), 96.5%; in test [6] (setting [10]) it was 88.4%. Further, the Her2 level in test [2] is 119% (inactive). In addition, the differential viability (reversal) in test [6] (H69AR cells + 2 uM doxorubicin) is -8.11% (inactive). The figures for the inhibition in test [7] and in test [8] were -1.33% (inactive) and -3.97% (inactive), respectively.

Turning to `Cc1cc(C)n(CC(=O)n2c3c(c4ccccc42)CCCC3)n1`, the viability in test [1] is 116%; in test [3] it was 116% (inactive); in test [4] it was 75.3% (inactive); in test [5], 74.4% (inactive); in test [6] (setting [9]), 81.4%; in test [6] (setting [10]) it was 74.4%. The Her2 level in test [2] was 117% (inactive). In addition, in test [6] (H69AR cells + 2 uM doxorubicin), the differential viability (reversal) is -6.97% (inactive). The inhibition was -5.53% (inactive) in test [7] and 3.77% (inactive) in test [8].

Turning to `CCN(CC)S(=O)(=O)c1ccc(Cl)c(C(=O)OC)c1`, the viability was 97% in test [1]; 97% (inactive) in test [3]; 99% (inactive) in test [4]; 95.7% (inactive) in test [5]; 91% in test [6] (setting [9]); 95.7% in test [6] (setting [10]). Also, in test [2], the Her2 level is 93% (inactive). Further, the differential viability (reversal) in test [6] (H69AR cells + 2 uM doxorubicin) was 4.65% (inactive). Moreover, the results for the inhibition in test [7] and in test [8] were -1.87% (inactive) and 2.9% (inactive), respectively.

With `COc1ccccc1NC(=O)CSC1CC(=O)N(c2ccc3c(c2)OCO3)C1=O` (stereo not given), the viability in test [1] is 98%; in test [3], 98% (inactive); in test [4] it was 96.5% (inactive); in test [5] it was 99.4% (inactive); in test [6] (setting [9]) it was 98.4%; in test [6] (setting [10]), 99.4%. Further, in test [2], the Her2 level was 82.5% (inactive). Moreover, in test [6] (H69AR cells + 2 uM doxorubicin), the differential viability (reversal) is 0.975% (inactive). The inhibition in test [7] is -4.53% (inactive); in test [8], 0.16% (inactive).

With `O=C(Nc1cc(Cl)ccc1Cl)c1noc2c1CCCC2`, the viability in test [1] is 87.5%; in test [3], 87.5% (inactive); in test [4], 63.5% (inactive); in test [5], 83.5% (inactive); in test [6] (setting [9]), 86.9%; in test [6] (setting [10]), 83.5%. In addition, the Her2 level in test [2] was 90.5% (inactive). In addition, the differential viability (reversal) in test [6] (H69AR cells + 2 uM doxorubicin) is -3.4% (inactive). Also, the inhibition in test [7] is -0.51% (inactive); in test [8], -5.5% (inactive).

With `CCCCc1ccc(NC(=O)c2c(C)noc2C)cc1`, the viability in test [1] is 105%; in test [3] it was 105% (inactive); in test [4] it was 96% (inactive); in test [5], 89.4% (inactive); in test [6] (setting [9]), 89.3%; in test [6] (setting [10]) it was 89.4%. Further, in test [2], the Her2 level is 94.5% (inactive). In addition, the differential viability (reversal) in test [6] (H69AR cells + 2 uM doxorubicin) is 0.065% (inactive). For the same molecule, the inhibition in test [7] is -3.68% (inactive); in test [8], 4.43% (inactive).

In the case of `CCOC(=O)C(C)n1cnc2c(nnn2Cc2ccc(C)cc2)c1=O` (stereo not given), the viability is 116% in test [1]; 116% (inactive) in test [3]; 104% (inactive) in test [4]; 91.9% (inactive) in test [5]; 88.7% in test [6] (setting [9]); 91.9% in test [6] (setting [10]). For the same molecule, the Her2 level in test [2] was 95.5% (inactive). In addition, the differential viability (reversal) in test [6] (H69AR cells + 2 uM doxorubicin) was 3.18% (inactive). Besides, the figures for the inhibition in test [7] and in test [8] were -9.73% (inactive) and 1.9% (inactive), respectively.

As for `O=C(Nc1ccc(S(=O)(=O)NC2CCCC2)cc1)c1cnccn1`, the viability in test [1] was 92%; in test [3] it was 92% (inactive); in test [4] it was 104% (inactive); in test [5], 93.7% (inactive); in test [6] (setting [9]), 91.2%; in test [6] (setting [10]), 93.7%. For the same molecule, the Her2 level in test [2] is 82.5% (inactive). Besides, the differential viability (reversal) in test [6] (H69AR cells + 2 uM doxorubicin) is 2.56% (inactive). For the same molecule, the inhibition in test [7] was -2.5% (inactive); in test [8], -4% (inactive).

Consider `CCOP(=O)(c1ccc(N(C)C)cc1)C(O)c1ccccc1OC` (stereo not given), for which the viability was 86% in test [1]; 86% (inactive) in test [3]; 115% (inactive) in test [4]; 98.7% (inactive) in test [5]; 95.1% in test [6] (setting [9]); 98.7% in test [6] (setting [10]). Moreover, the Her2 level in test [2] was 98.5% (inactive). Also, the differential viability (reversal) in test [6] (H69AR cells + 2 uM doxorubicin) is 3.56% (inactive). Also, the figures for the inhibition in test [7] and in test [8] were -1.07% (inactive) and -3.65% (inactive), respectively.

As for `CCOC(=O)Cn1c(CN2CCN(c3cccc(Cl)c3)CC2)nc2c1c(=O)[nH]c(=O)n2C`, the viability is 92.5% in test [1]; 92.5% (inactive) in test [3]; 69% (inactive) in test [4]; 72.5% (inactive) in test [5]; 78.7% in test [6] (setting [9]); 72.5% in test [6] (setting [10]). The Her2 level in test [2] is 87% (inactive). The differential viability (reversal) in test [6] (H69AR cells + 2 uM doxorubicin) was -6.24% (inactive). Moreover, the values for the inhibition in test [7] and in test [8] were 0% (inactive) and 1.17% (inactive), respectively.

`Cn1cccc1C1NC(=O)c2c(sc3c2CCC(C(C)(C)C)C3)N1` (stereo not given): the viability in test [1] was 110%; in test [3], 110% (inactive); in test [4] it was 125% (inactive); in test [5], 90.4% (inactive); in test [6] (setting [9]), 101%; in test [6] (setting [10]), 90.4%. Also, in test [2], the Her2 level is 77.5% (inactive). Further, the differential viability (reversal) in test [6] (H69AR cells + 2 uM doxorubicin) was -11% (inactive). Moreover, the inhibition is -9.86% (inactive) in test [7] and 1.67% (inactive) in test [8].

Take `COc1ccc2ccccc2c1CN1CCN(C)CC1`: the viability in test [1] was 97%; in test [3], 97% (inactive); in test [4], 75.1% (inactive); in test [5] it was 104% (inactive); in test [6] (setting [9]) it was 96.6%; in test [6] (setting [10]), 104%. Besides, the Her2 level in test [2] was 94.5% (inactive). Moreover, in test [6] (H69AR cells + 2 uM doxorubicin), the differential viability (reversal) was 7.19% (inactive). Besides, the inhibition in test [7] is 1.43% (inactive); in test [8] it was -0.66% (inactive).

On to `COC(=O)C1CCN(C(=O)c2sc3nc(-c4ccc(F)cc4)cn3c2C)CC1`, for which the viability in test [1] was 76.5%; in test [3] it was 76.5% (inactive); in test [4] it was 99.8% (inactive); in test [5] it was 100% (inactive); in test [6] (setting [9]) it was 77.9%; in test [6] (setting [10]), 100%. Besides, the Her2 level in test [2] is 92% (inactive). The differential viability (reversal) in test [6] (H69AR cells + 2 uM doxorubicin) was 22.1% (inactive). Moreover, the inhibition is -1.07% (inactive) in test [7] and 0.81% (inactive) in test [8].

As for `Cc1ccc(-c2noc(C3CCCN(C(=O)c4ccccc4)C3)n2)o1` (stereo not given), the viability in test [1] is 86%; in test [3] it was 86% (inactive); in test [4], 94.8% (inactive); in test [5], 95.1% (inactive); in test [6] (setting [9]), 91%; in test [6] (setting [10]), 95.1%. Moreover, the Her2 level in test [2] was 95% (inactive). Moreover, the differential viability (reversal) in test [6] (H69AR cells + 2 uM doxorubicin) was 4.09% (inactive). Further, the inhibition in test [7] was -5.66% (inactive); in test [8], 0.33% (inactive).

Source of the values: PubChem BioAssay.
